Assay results published in ChEMBL document CHEMBL2202977, “Optimization and structure-activity relationships of a series of potent inhibitors of methicillin-resistant Staphylococcus aureus (MRSA) pyruvate kinase as novel antimicrobial agents” (Bioorg Med Chem, 2012).
pIC50: −log10 of the molar value. Values after ≈ are worked out from the molar mass of the structure shown.

Columns and labels:
Staphylococcus aureus [1] = test: Antimicrobial activity against Staphylococcus aureus RN4220 after 24 hrs broth microdilution method; type: functional
In short: (§1)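 MIC taken as the minimum concentration giving >98% growth inhibition of the named S. aureus strain (RN4220, ATCC 25923 or ATCC 29213). Values are single determinations or averages of n determinations. Vancomycin was run as control.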

Pyruvate kinase = molecular target: T1, Pyruvate kinase (Staphylococcus aureus (strain MRSA252), UniProt Q6GG09); test: Inhibition of methicillin-resistant Staphylococcus aureus 252 pyruvate kinase by LDH assay; design: species or system Staphylococcus aureus subsp. aureus MRSA252
T1 sequence (Q6GG09 whole entry): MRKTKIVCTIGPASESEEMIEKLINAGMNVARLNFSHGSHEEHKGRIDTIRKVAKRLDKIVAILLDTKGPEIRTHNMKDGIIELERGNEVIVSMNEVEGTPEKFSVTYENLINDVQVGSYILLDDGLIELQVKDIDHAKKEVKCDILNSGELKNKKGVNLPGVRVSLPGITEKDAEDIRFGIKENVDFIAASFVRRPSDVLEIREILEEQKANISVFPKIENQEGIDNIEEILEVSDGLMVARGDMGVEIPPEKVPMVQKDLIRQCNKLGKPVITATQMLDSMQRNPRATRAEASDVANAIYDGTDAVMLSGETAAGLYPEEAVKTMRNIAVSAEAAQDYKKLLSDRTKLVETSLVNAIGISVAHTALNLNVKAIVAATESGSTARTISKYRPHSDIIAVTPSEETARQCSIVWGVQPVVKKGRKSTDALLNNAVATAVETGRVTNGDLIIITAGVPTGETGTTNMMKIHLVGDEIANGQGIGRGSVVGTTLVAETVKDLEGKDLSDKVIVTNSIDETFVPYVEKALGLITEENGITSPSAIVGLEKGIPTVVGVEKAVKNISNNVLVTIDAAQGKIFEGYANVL
In short: (§2)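 MRSA pyruvate kinase activity was measured by a previously described procedure. IC50 was calculated from triplicate 15-point titrations, or averaged over n such determinations. Where no IC50 was obtained, the value is % inhibition at the highest concentration tested.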

Staphylococcus aureus [2] = test: Antimicrobial activity against Staphylococcus aureus ATCC 29213 after 24 hrs broth microdilution method; type: functional; in short: as §1
[3] = molecular target: T2, Pyruvate kinase (Staphylococcus aureus (strain MRSA252)) (UniProt Q6GG09); test: Inhibition of methicillin-resistant Staphylococcus aureus 252 pyruvate kinase at 10 uM by LDH assay; details: Staphylococcus aureus subsp. aureus MRSA252; in short: as §2
T2 sequence (whole entry): T1 sequence (Q6GG09 whole entry)

[4] = molecular target: Pyruvate kinase PKLR (Homo sapiens) (UniProt P30613); test: Inhibition of human pyruvate kinase R at 10 uM by LDH assay
Chain of Pyruvate kinase PKLR (Homo sapiens) (P30613 whole entry, looked up, canonical isoform): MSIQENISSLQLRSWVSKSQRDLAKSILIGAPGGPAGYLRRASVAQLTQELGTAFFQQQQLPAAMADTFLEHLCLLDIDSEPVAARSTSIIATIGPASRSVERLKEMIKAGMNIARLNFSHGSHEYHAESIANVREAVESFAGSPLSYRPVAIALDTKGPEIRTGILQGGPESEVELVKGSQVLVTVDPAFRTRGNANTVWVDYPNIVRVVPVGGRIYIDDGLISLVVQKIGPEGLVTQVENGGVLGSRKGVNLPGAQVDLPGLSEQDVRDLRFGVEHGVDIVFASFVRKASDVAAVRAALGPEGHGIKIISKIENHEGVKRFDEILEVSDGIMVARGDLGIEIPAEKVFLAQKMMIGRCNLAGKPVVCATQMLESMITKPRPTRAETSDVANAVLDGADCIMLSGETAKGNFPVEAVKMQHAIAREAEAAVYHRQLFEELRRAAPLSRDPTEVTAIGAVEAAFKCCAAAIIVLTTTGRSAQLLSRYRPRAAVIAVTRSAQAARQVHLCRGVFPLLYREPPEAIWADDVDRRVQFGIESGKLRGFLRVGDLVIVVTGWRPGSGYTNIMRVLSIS
In short: (§3)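 Selected compounds were tested against mammalian PK isoforms M1, M2, R and L at the highest concentration, 10 µM. Results are given as percent inhibition.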

[5] = molecular target: Pyruvate kinase PKLR (Homo sapiens) (UniProt P30613); test: Inhibition of human pyruvate kinase L at 10 uM by LDH assay; in short: as §3
[6] = molecular target: Pyruvate kinase PKM (Homo sapiens) (UniProt P14618); test: Inhibition of human pyruvate kinase M1 at 10 uM by LDH assay; in short: as §3
Chain of Pyruvate kinase PKM (Homo sapiens) (P14618 2-531 limits assumed): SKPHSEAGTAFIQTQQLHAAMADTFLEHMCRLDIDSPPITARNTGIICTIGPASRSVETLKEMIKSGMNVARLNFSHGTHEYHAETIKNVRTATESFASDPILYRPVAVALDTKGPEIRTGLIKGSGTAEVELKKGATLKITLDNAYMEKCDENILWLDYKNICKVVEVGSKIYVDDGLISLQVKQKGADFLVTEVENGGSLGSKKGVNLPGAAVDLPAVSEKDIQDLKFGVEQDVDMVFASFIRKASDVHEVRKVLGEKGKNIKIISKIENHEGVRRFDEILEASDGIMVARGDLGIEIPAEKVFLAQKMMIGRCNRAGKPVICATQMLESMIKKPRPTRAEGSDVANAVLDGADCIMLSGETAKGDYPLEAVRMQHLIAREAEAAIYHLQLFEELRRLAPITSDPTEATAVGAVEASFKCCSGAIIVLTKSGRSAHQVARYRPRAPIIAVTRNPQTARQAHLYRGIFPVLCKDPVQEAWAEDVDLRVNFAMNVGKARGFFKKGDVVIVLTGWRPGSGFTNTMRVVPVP

[7] = molecular target: Pyruvate kinase PKM (Homo sapiens) (UniProt P14618); test: Inhibition of human pyruvate kinase M2 at 10 uM by LDH assay; in short: as §3

SMILES | MIC>98 (Staphylococcus aureus [1]) [µg/mL] | pIC50 (Pyruvate kinase) | MIC>98 (Staphylococcus aureus [2]) [µg/mL] | inhibition [3] [%] | inhibition [4] [%] | inhibition [5] [%] | inhibition [6] [%] | inhibition [7] [%]
C/C(=N\NC(=O)c1cc(Br)ccc1O)c1cc2cc(F)c(F)cc2[nH]1 | >82 | 7.70 |  |  |  |  |  | 
CC(=NNC(=O)c1cc2ccccc2cc1O)c1cc2cc(Br)ccc2n1C (mixture of isomers) |  | 6.94 | >64 |  |  |  |  | 
C/C(=N\NC(=O)c1cc(I)ccc1O)c1cc2ccccc2[nH]1 | >84 | 6.82 |  | 97 | 0.9 | -1.6 | 0 | -1.3
C/C(=N\NC(=O)c1cc(Br)ccc1O)c1cc2c(F)c(F)c(F)cc2[nH]1 |  | 7.82 | >85 |  |  |  |  | 
CC(=NNC(=O)c1cc(Br)ccc1O)c1cc2cc(F)ccc2n1C (mixture of isomers) | 3.3 | 6.78 |  | 96.1 | -2.9 | -2.3 | -4.5 | 
C/C(=N\NC(=O)c1cc(Br)ccc1O)c1cc2ccccc2s1 | >195 | 6.54 |  | 96.4 | 12.5 | 7.3 | 10.2 | -1.1
CCC(=NNC(=O)c1cc(Br)ccc1O)c1cc2ccccc2n1C (mixture of isomers) | 5 | 6.34 |  | 99.1 | -1.9 | 2.7 | -4.3 | -1.5
Cn1c(C=NNC(=O)c2cc(Br)ccc2O)cc2ccccc21 (mixture of isomers) | >186 | 5.51 |  |  |  |  |  | 
COc1ccc2[nH]c(/C(C)=N/NC(=O)c3cc(Br)ccc3O)cc2c1 | >80 | 6.75 |  | 89.3 | 5.2 | 3.9 | 7.2 | 2.2
C/C(=N\NC(=O)c1cc(Br)cc(Br)c1O)c1cc2ccccc2[nH]1 | 64 (≈ 142 µM) | 7.13 |  |  |  |  |  | 
C/C(=N\NC(=O)c1ccccc1)c1cc2ccccc2[nH]1 | >139 |  |  | 28 |  |  |  | 
C/C(=N\NC(=O)c1cc(Br)ccc1O)c1cc2cc(F)ccc2[nH]1 | >195 | 7.31 |  | 97 | -1.6 | -0.5 | -4.6 | 0.4
C/C(=N\NC(=O)c1cc(Br)ccc1O)c1cc2cc(C(F)(F)F)ccc2[nH]1 |  |  |  | 46 |  |  |  | 
COc1ccc(Br)cc1S(=O)(=O)N/N=C(\C)c1cc2ccccc2[nH]1 |  |  |  | 12 |  |  |  | 
C/C(=N\NC(=O)c1cc(-c2ccccc2)ccc1O)c1cc2ccccc2[nH]1 |  |  |  | 20 |  |  |  | 
C/C(=N\NC(=O)c1cc(Br)ccc1O)c1cc2cc(I)ccc2[nH]1 | >64 | 7.37 |  |  |  |  |  | 
C/C(=N\NC(=O)c1cc(C(C)C)cc(C(C)C)c1O)c1cc2ccccc2[nH]1 |  |  |  | 40 |  |  |  | 
CC(=NNC(=O)c1cc(Br)ccc1O)c1nc2ccccc2n1C (mixture of isomers) | >194 | 6.64 |  |  | 7.1 | -1.3 | -3 | 0.5
C/C(=N\NC(=O)c1cc(Br)ccc1O)c1cc2c(F)c(F)ccc2[nH]1 | 41 (≈ 100 µM) | 7.62 |  |  |  |  |  | 
CC(=NNC(=O)c1cc(Br)ccc1O)c1cc2cc(Cl)ccc2n1C (mixture of isomers) | 1.3 | 6.64 |  | 92.3 | 6.9 | 5.7 | 14.8 | 3.7
O=C(N/N=C/c1cc2ccccc2[nH]1)c1cc(Br)ccc1O | >179 | 6.06 |  | 89.9 | -0.5 | 0.2 | -7.2 | -1.4
CC(=NNC(=O)c1cc(I)ccc1O)c1cc2ccccc2n1C (mixture of isomers) | 5.4 | 6.32 |  | 94.2 | 4.7 | 4.4 | -5.3 | -2

SMILES | MIC>98 (Staphylococcus aureus [1]) [µg/mL] | pIC50 (Pyruvate kinase) | MIC>98 (Staphylococcus aureus [2]) [µg/mL] | inhibition [3] [%] | inhibition [4] [%] | inhibition [5] [%] | inhibition [6] [%] | inhibition [7] [%]
C/C(=N\OC(=O)c1cc(Br)ccc1O)c1cc2ccccc2n1C | >155 |  |  | 34 |  |  |  | 
CC(=NNC(=O)c1cc(Br)ccc1O)c1nc2ccccc2s1 | >78 | 6.65 |  |  |  |  |  | 
C/C(=N\NC(=O)c1ccccc1O)c1cc2ccccc2[nH]1 | 59 (≈ 201 µM) | 5.06 |  |  |  |  |  | 
C#CCOc1ccccc1C(=O)N/N=C(\C)c1cc2cc(Br)ccc2[nH]1 | >205 | 7.19 |  | 93.2 | 24 | 23.1 | 20.2 | 2.5
COc1ccc(Br)cc1S(=O)(=O)N/N=C(\C)c1cc2c(F)c(F)ccc2[nH]1 |  |  |  | 11 |  |  |  | 
CC(=NNC(=O)c1cc(Br)ccc1O)c1cc2cc(Br)ccc2n1C (mixture of isomers) | 1.4 | 6.84 |  |  | 14.2 | 9.2 | 19.5 | 11.9
C/C(=N\NC(=O)c1cccc(Br)c1)c1cc2ccccc2[nH]1 | >178 | 5.09 |  |  |  |  |  | 
C/C(=N\NC(=O)c1cc(Br)ccc1O)c1nc2ccccc2[nH]1 | >187 | 7.04 |  | 96.4 | -1.4 | 2.1 | 7.6 | 6.7
COc1ccc(Br)cc1C(=O)O/N=C(\C)c1cc2ccccc2n1C | >161 |  |  | 33 |  |  |  | 
CC(=NNC(=O)c1cc(Br)ccc1O)c1cc2ccc(Br)cc2n1C (mixture of isomers) | 1 | 7.77 |  |  |  |  |  | 
C/C(=N\NC(=O)c1ccccn1)c1cc2ccccc2[nH]1 | >139 |  |  | 15 |  |  |  | 
CC(=NNC(=O)c1cc(Br)ccc1O)c1cc2c(F)c(F)ccc2n1C (mixture of isomers) | 2 | 6.84 |  |  |  |  |  | 
C/C(=N\NC(=O)c1cc(Br)ccc1O)c1cc2ccccc2[nH]1 | >186 | 7.07 |  | 98.1 | -8.7 | -6.9 | 4.6 | 4.3
C/C(=N\NC(=O)c1cc(Br)ccc1O)c1cc2cc(Br)ccc2[nH]1 | >226 | 7.31 |  | 72.2 | 10.7 | 6.8 | 21.6 | 8.3
COc1ccc2c(c1)cc(C(C)=NNC(=O)c1cc(Br)ccc1O)n2C (mixture of isomers) | 10.4 | 6.10 |  | 71.3 | 5.5 | 2.8 | -2.8 | 
CC/C(=N\NC(=O)c1cc(Br)ccc1O)c1cc2ccccc2[nH]1 | 9.7 (≈ 25.1 µM) | 6.90 |  | 99.2 | 4.8 | 3.6 | 6.6 | -2.4
C/C(=N\NC(=O)c1cc(Br)ccc1O)c1cc2cc(Cl)ccc2[nH]1 | >81 | 7.28 |  | 80.1 | 2.4 | 0.1 | 4.4 | 4.6
CC(=NNC(=O)c1cc(Br)ccc1O)c1cc2cc(F)c(F)cc2n1C (mixture of isomers) | 1.6 | 7.21 |  | 95.4 | 9 | -2.4 |  | -8.1
COc1cc(O)c(C(=O)N/N=C(\C)c2cc3ccccc3[nH]2)cc1Br | >161 | 6.49 |  |  |  |  |  | 
COc1cc(O)c(C(=O)NN=C(C)c2cc3ccccc3n2C)cc1Br (mixture of isomers) | >167 | 6.08 |  |  |  |  |  | 
COc1ccc(Br)cc1C(=O)N/N=C(\C)c1cc2ccccc2[nH]1 | >193 | 6.74 |  | 83.4 | 31.9 | 27.2 | 29 | 16.1
C/C(=N\NC(=O)c1ccc(Br)cc1O)c1cc2ccccc2[nH]1 |  | 5.88 |  |  |  |  |  | 
